The values that follow come from publication PMC5598529 (Toxicology Reports, 2014).

As a reminder, the EC50 is the concentration giving half of the maximal effect. Low values mean an effect from little substance, high ones a need for much substance.

Format in all cases: cell-based, human
The test system of data set [1] is Caco-2 cells. The data set can be described thus: MTT cell viability assay. The following applies: for concentration at which toxicity was observed: 3 days-period of exposure; for Cell viability (J10), concentration given for the effect: day 10, p < 0.05; for concentration at which impact on viability appeared: appeared later (J7). A digest of the protocol:
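Caco-2 (passage 25–39) were seeded at 5 × 10^4/well. After 20 h they received 0.1–100 μM test compound, alone or as an equimolar mixture, in 4% FBS medium, renewed every 48 h, for 3, 7 and 10 days. MTT (0.5 mg/ml in RPMI) was added for 4 h at 37 °C and stopped with SDS/NaOH. Absorbance was read at 570/690 nm as % of DMSO control; EC50 was taken from the dose–response curve. Three experiments, each in quadruplicate.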
For orientation: Tetrazolium dyes change colour on reduction, which living cells bring about.

Data set [2] concerns Caco-2 cell monolayer. The data set can be described thus: Transepithelial electrical resistance. The following applies: for TEER (J10), direction of effect: 1-25 μM, 10 days, vs control; for TEER (J10), concentration given for the effect: day 10. A digest of the protocol: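 Caco-2 were grown on collagen-coated Transwells (2.5 × 10^5 cells/well) for 4 days. They were then exposed apically and basolaterally to 1, 5, 10 or 25 μM test compound or 0.1% DMSO, renewed every 2 days. Resistance was measured at days 0, 3, 7 and 10 and expressed in Ω cm2. Mean ± SEM of 3 independent experiments, each in triplicate.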

The test system of data set [3] is Caco-2 cell monolayer. Kind of data set: Phenol red diffusion. The following applies: 1-25 μM, day 10, vs control. A digest of the protocol:
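Monolayers were grown on collagen-coated Transwells (2.5 × 10^5 cells/well) for 4 days. Then 1, 5, 10 or 25 μM test compound or 0.1% DMSO was added to both compartments in 4% FBS medium, renewed every 2 days. At day 10, phenol red medium was placed apically and phenol red-free medium basolaterally. Apical-to-basolateral diffusion over 4 h was read at 560 nm and expressed as percent diffusion.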

For data set [4], the system named is Alkaline phosphatase activity in Caco-2 cells. The data set can be described thus: Alkaline phosphatase assay for cell differentiation. The following applies: for ALP activity (J10), direction of effect: 1-25 μM, 10 days, vs control, p < 0.01; for ALP activity (J10), concentration given for the effect: day 10, p < 0.01. The method, boiled down: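 Caco-2 seeded at 1.125 × 10^5 cells/well and treated next day with 1, 5, 10 or 25 μM of test compound, or 0.1% DMSO vehicle, for 10 days in 4% FBS medium, renewed every 48 h. Cells were scraped into cold 50 mM Tris pH 7.5 and needle-homogenised. Lysate ALP hydrolysed pNPP over 30 min at pH 10.4, 37 °C; p-nitrophenol read at 405 nm, per mg protein, as % of control.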

The subject of data set [5] is Caco-2 cells. The data set can be described thus: Lipid peroxidation measurement. The following applies: 48 h exposure; for TBARS level with respect to control: 25 μM; for Lipid peroxidation, concentration given for the effect: p < 0.01. The method, boiled down: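 Cells were seeded at 1.25 × 10^5/well and exposed for 48 h to 25 or 100 μM test compound. Culture medium was mixed with HCl and TBA buffer, heated 10 min at 95 °C, ice-cooled and extracted with n-butanol. Absorbance was read at 532 nm. MDA equivalents were calculated from a TMOP calibration curve.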

Data set [6] relates to Caco-2 cells. Kind of data set: Intracellular ROS. The following applies: 6 h exposure, p < 0.05; for H2O2 production, direction of effect: 25 or 100 μM, vs control. The method, boiled down:
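Cells were plated at 5 × 10^4/well and grown 48 h in 10% FBS medium, then washed with PBS. They were exposed for 6 h at 37 °C to 25 or 100 μM test compound in HBSS containing 5 μM H2-DCFDA; controls had 0.025% DMSO. After PBS washes, fluorescence was read at ex 485/em 530 nm.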

Data set [7] has as its system Caco-2 cells. Kind of data set: Detection of apoptosis and necrosis by Hoechst 33342 and PI staining. The following applies: 25 μM, 48 h; for Percent of necrosis in treated vs control cells: ratio of percentage of necrotic cells in treated versus untreated cells. A digest of the protocol:
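Cells were seeded at 1.25 × 10^5/well. After 20 h they received 25 μM test compound, alone or as an equimolar mixture, for 48 h. They were stained with Hoechst 33342 (5 μg/ml) plus PI (1 μg/ml) for 30 min at 37 °C in the dark, then washed. Normal, apoptotic and necrotic cells were counted in four random fields per well. Three independent experiments, each in triplicate.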

Data set [8] has as its system glutathione peroxidase (GPx) activity in Caco-2 cells. The data set can be described thus: Antioxidant enzyme assay: glutathione peroxidase. The following applies: 10 days, 1, 5, 10 and 25 μM, vs control. A digest of the protocol:
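GPx activity was measured in Caco-2 exposed to 1–25 μM test compound or vehicle for 10 days. Cells were sonicated in 50 mM phosphate pH 7 with 1 mM EDTA and the 105,000 × g supernatant was used. The assay was coupled to glutathione reductase with H2O2 and NADPH, and NADPH loss was followed at 340 nm. Specific activity is given as % of control.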

In data set [9] the test system is superoxide dismutase (SOD) activity in Caco-2 cells. Kind of data set: Antioxidant enzyme assay: superoxide dismutase. The following applies: 10 days, 1, 5, 10 and 25 μM, vs control. A digest of the protocol:
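Supernatant at 105,000 × g from sonicated Caco-2 was used, after 10 days' exposure to 1–25 μM test compound or vehicle. Superoxide came from xanthine–xanthine oxidase, and inhibition of NBT reduction was followed kinetically at 560 nm for 5 min over several protein amounts. One unit inhibits formazan formation by 50%. Specific activity is given as % of control.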

Data set [10] concerns Caco-2 cells. Kind of data set: Observation of morphologic changes. The following applies: 25 μM, 72 h, phase contrast microscopy. A digest of the protocol: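 Cells were seeded at 1.125 × 10^5/well and grown 20 h. They were then exposed to 25 μM test compound for 72 h and morphology was examined by phase-contrast microscopy.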
The test system of data set [11] is catalase (CAT) activity in Caco-2 cells. The data set can be described thus: Antioxidant enzyme assay: catalase. The following applies: 10 days, 1, 5, 10 and 25 μM, vs control. A digest of the protocol:
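Cells at 1.5 × 10^5/well were exposed next day to 1–25 μM test compound or vehicle, renewed every 48 h. At day 10 they were sonicated in 50 mM phosphate pH 7 with 1 mM EDTA. Catalase was measured in the 105,000 × g (1 h, 4 °C) supernatant as H2O2 decomposition followed at 240 nm for 30 s. Specific activity is given as % of control.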

For data set [12], the system named is phospho-Akt (Ser473) in Caco-2 cells. The data set can be described thus: Western blot analysis of Akt. The following applies: 25 μM, compared to control. The method, boiled down: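 Cells at 1.5 × 10^5/well were exposed 20 h after seeding to 25 μM of each test compound or the mixture for 10 days. Lysis was in RIPA with protease and phosphatase inhibitors. 25 μg protein was resolved by SDS-PAGE and blotted to nitrocellulose. Blots were probed overnight at 4 °C with anti-phospho-Akt Ser473 (1/2000) and anti-Akt1/2/3 (1/1000), then detected with 800 nm infrared-dye secondaries and quantified by relative fluorescence. Three independent experiments.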
(In general: A western blot detects proteins with antibodies after separation by electrophoresis.)

“Also recorded” adds a separate entry of the source.

Consider `COP(=S)(OC)Oc1ccc([N+](=O)[O-])c(C)c1` [FNT, fenitrothion], for which, in data set [1], the “concentration at which toxicity was observed” value stood at 1 µM and the “Cell viability (J10), concentration given for the effect” value (from here on “Cell viability (J10)”) came out at 5 µM. Further, in data set [2], the “TEER (J10), direction of effect” value is listed as “net decrease” and the “TEER (J10), concentration given for the effect” value (shortened to “TEER (J10), concentration given”) was found to be 10 µM. Further, the “Apparent permeability (J10) (phenol red diffusion), direction of effect” value (shortened to “Apparent permeability (J10)”) in data set [3] was “increase of the apparent permeability”. Besides, in data set [4], the “ALP activity (J10), direction of effect” value is “decreased ALP activity” and the “ALP activity (J10), concentration given for the effect” value (“ALP activity (J10) … for the effect” below) is 5 µM. Besides, in data set [5], the “TBARS level with respect to control” value turned out to be 167.66% and the “Lipid peroxidation, concentration given for the effect” value (“Lipid peroxidation” for short) came to 25 µM. Besides, in data set [6], the “H2O2 production, direction of effect” value is recorded as “strongest effect” and the “H2O2 production, concentration given for the effect” value (“H2O2 production … for the effect” for short) is 25 µM. For the same molecule, in [7], the “Percent of necrosis in treated vs control cells” value (shortened to “Percent of necrosis in treated”) is 4.4. Further, in data set [8], the GPx activity result is listed as “increase”. Moreover, the SOD activity entry in data set [9] is on record as “increase”. Moreover, the “morphological changes / cell density” value in data set [10] is listed as “reduction of cell density”.
For `CC1(C)[C@H](C(=O)O[C@H](C#N)c2cccc(Oc3ccccc3)c2)[C@@H]1C=C(Br)Br` [DTM, deltamethrin], in [1], the “concentration at which impact on viability appeared” value (“concentration at which impact” below) worked out at 8 µM and the “Cell viability (J10)” value came to 8 µM. Also, in data set [2], the “TEER (J10), direction of effect” value is recorded as “significant increase” and the “TEER (J10), concentration given” value worked out at 10 µM. Moreover, the “Apparent permeability (J10)” value in [3] is on record as “decrease of membrane permeability”. Moreover, in data set [4], the “ALP activity (J10), direction of effect” value is “increased its activity” and the “ALP activity (J10) … for the effect” value turned out to be 1 µM. For the same molecule, the “Lipid peroxidation” value in data set [5] came out at 100 µM. Moreover, in data set [6], the “H2O2 production, direction of effect” value is on record as “strongest effect” and the “H2O2 production … for the effect” value turned out to be 25 µM. Also, in [7], the “Percent of necrosis in treated” value was 2.7. Moreover, in data set [11], the CAT activity entry is “increase”.
Take `O=C(NC(=O)c1c(F)cccc1F)Nc1cc(Cl)c(F)c(Cl)c1F` [TBZ, teflubenzuron]: in data set [1], the “concentration at which toxicity was observed” value is 5 µM and the “Cell viability (J10)” value is 5 µM. Moreover, in data set [2], the “TEER (J10), direction of effect” value is “net decrease” and the “TEER (J10), concentration given” value was 5 µM. Also, the “Apparent permeability (J10)” value in [3] was “increase of the apparent permeability”. Moreover, in [4], the “ALP activity (J10), direction of effect” value was “increased its activity” and the “ALP activity (J10) … for the effect” value amounted to 5 µM. Also, the “Lipid peroxidation” value in [5] was determined as 25 µM. The “H2O2 production … for the effect” value in data set [6] was determined as 100 µM. The “Percent of necrosis in treated” value in [7] stood at 3.8. Besides, the CAT activity result in data set [11] was “no change”. Also, in [8], the GPx activity entry is reported as “no change”. In [9], the SOD activity result is listed as “no change”.
With `CC1(C)[C@H](C(=O)O[C@H](C#N)c2cccc(Oc3ccccc3)c2)[C@@H]1/C=C(\Cl)C(F)(F)F` (racemic) [LCT, lambda-cyhalothrin], in data set [1], the “concentration at which impact” value was found to be 1 µM and the “Cell viability (J10)” value amounted to 1 µM. For the same molecule, in data set [2], the “TEER (J10), direction of effect” value was “significant increase” and the “TEER (J10), concentration given” value was 25 µM. Moreover, in data set [3], the “Apparent permeability (J10)” value is listed as “decrease of membrane permeability”. In data set [4], the “ALP activity (J10), direction of effect” value is “increased its activity” and the “ALP activity (J10) … for the effect” value was 1 µM. Moreover, the “Lipid peroxidation” value in [5] is 100 µM. Further, in data set [6], the “H2O2 production … for the effect” value stood at 100 µM. In addition, in [11], the CAT activity result is given as “increase”. For the same molecule, the “level of phospho-Akt (Ser473)” value in [12] is “greatest impact”.
`N#Cc1nn(-c2c(Cl)cc(C(F)(F)F)cc2Cl)c(N)c1[S+]([O-])C(F)(F)F` (stereo not shown) [FPN, fipronil] came in with an EC50 in data set [1] (Caco-2 cells, 10 days exposure, 0.1-100 μM, mean ± SEM) of 18.1 ± 0.5 µM. For the same molecule, in data set [1], the “concentration at which impact” value is 5 µM and the “Cell viability (J10)” value came to 5 µM. Moreover, the “TEER (J10), direction of effect” value in data set [2] was “failed to produce a clear and noticeable change”. Further, in [4], the “ALP activity (J10), direction of effect” value is recorded as “decreased ALP activity” and the “ALP activity (J10) … for the effect” value worked out at 10 µM. Moreover, in [5], the “TBARS level with respect to control” value is 192.45% and the “Lipid peroxidation” value amounted to 25 µM. In [6], the “H2O2 production, direction of effect” value was “strongest effect” and the “H2O2 production … for the effect” value amounted to 100 µM. In addition, in data set [7] (vs control), the apoptotic cells result is given as “huge increased” and the “percentage of necrotic cells” value was “increased to a lesser extent”. The “Percent of necrosis in treated” value in [7] turned out to be 3.2. Besides, the GPx activity result in data set [8] was “increase”. Further, the “level of phospho-Akt (Ser473)” value in [12] is on record as “reduced level; also recorded: greatest impact”. For the same molecule, the “morphological changes / cell density” value in data set [10] is “reduction of cell density”.
